GPR7 antag = blocks human GPR7 receptor signaling. AID 1861. P48145. 290,000 tested, 1.1% active. inhibition, % at 4.4 µM. GPR7-expressing cells, fluorescence antagonist assay; in the data active = inhibition above about 16%, passing the limit was not always enough;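 also: cells stimulated with the agonist NPW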
OX1R antag-1 = antagonists of human orexin 1 receptor. CHO/OX1R cells, Fluo-8 calcium fluorescence, orexin A. inhibition, % at 5 µM. 330,000 tested, 0.43% active. AID 434989;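 active = inhibition above its plate's threshold, mean inhibition of all tested compounds on the plate plus 3 SD, cut at about 37% in these data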
Target sequence (O43613 whole entry, looked up): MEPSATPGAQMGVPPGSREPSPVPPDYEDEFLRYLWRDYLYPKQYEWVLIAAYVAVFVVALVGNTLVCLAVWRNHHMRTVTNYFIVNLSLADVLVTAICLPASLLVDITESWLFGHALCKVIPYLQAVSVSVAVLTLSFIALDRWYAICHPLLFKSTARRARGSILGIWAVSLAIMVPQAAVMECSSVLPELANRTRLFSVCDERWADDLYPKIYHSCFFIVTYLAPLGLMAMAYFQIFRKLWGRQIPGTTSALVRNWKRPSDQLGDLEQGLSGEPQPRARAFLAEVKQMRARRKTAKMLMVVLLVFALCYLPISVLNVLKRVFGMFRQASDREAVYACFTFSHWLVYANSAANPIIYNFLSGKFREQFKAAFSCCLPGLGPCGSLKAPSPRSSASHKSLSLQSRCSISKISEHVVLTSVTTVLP
GalR3 antag = blocks the human galanin receptor 3. HEK293 GalR3-CNG cAMP membrane potential fluorescence; galR3 body fused to GalR1 C-terminus. inhibition, % at 3 µM. 360,000 tested, 0.44% active. AID 651719;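 active = inhibition above the screen-wide average plus 3 SD, cut at about 13% in these data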;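 also: forskolin and galanin both at EC90 stimulate the cells; cAMP rise reported by CNG channel membrane potential dye signal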
Target sequence (O60755 1-299 limits assumed): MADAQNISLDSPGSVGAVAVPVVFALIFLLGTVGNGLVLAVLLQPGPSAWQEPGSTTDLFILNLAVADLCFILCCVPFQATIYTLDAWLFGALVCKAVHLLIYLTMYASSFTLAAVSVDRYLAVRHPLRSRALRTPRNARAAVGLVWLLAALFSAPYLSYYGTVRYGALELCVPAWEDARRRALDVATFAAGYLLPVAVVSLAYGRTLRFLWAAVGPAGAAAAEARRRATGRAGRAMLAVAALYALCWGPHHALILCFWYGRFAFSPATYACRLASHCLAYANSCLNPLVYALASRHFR
CHO parental Ca = counter-screen: ATP calcium response change in parental CHO cells. parental CHO-K1, ATP-induced calcium, Fluo-8 fluorescence. inhibition, % at 5.6 µM. 330,000 tested, 0.63% active. AID 463079;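 active = inhibition above that plate's mean sample inhibition plus 3 SD, cut at about 26% in these data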
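Assay system: parental CHO cells; Read-out basis: percent inhibition of ATP-evoked calcium rise, normalized to controls; Benchmarks: ATP and no-ATP DMSO wells; Compound dosing: single nominal dose of 5.6 µM per compound; Signal: Fluo-8 calcium dye fluorescence; Also added: ATP as calcium-mobilizing challenge; Repeats: singlicate.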
OX1R antag-2 = blocks the human orexin 1 receptor | OX1R-expressing cells, FRET antagonist read-out | inhibition, % at 6.6 µM | 330,000 tested, 1.8% active; in the data active = inhibition mostly above about 38%, no sharp cut-off; inactive = mostly below about 40%
Of the large screens only hits and unclear results are named; the others gave an inactive call. Hits are enriched below; roughly 3.1% of the tested compounds scored in any of these assays.

FC(F)C(F)(F)C(F)(F)C(F)(F)c1cc(-c2ccccc2)n[nH]1	OX1R antag-1 52.5, CHO parental Ca 86.6, OX1R antag-2 42.2
O=C(COCCOCC(=O)N(c1ccccn1)C1CCCCC1)N(c1ccccn1)C1CCCCC1	none
O=S(=O)(NCc1ccccc1)c1ccc(-c2cnc(C3CC3)o2)cc1	none
Cc1cccc(NC(=O)c2cc3ccccc3o2)c1	GPR7 antag 18
CC1(C)C(C=C(Cl)Cl)C1C(=O)Nc1ccc([N+](=O)[O-])cc1 (stereo not given)	CHO parental Ca 49.6
NS(=O)(=O)c1ccc(-n2nncc2-c2ccco2)cc1	none
CCC(C)n1c(=N)c(C#N)cc2c(=O)n3cc(C)ccc3nc21 (stereo not given)	none
Cc1ccc(OCC(=O)Nc2ccc3oc(=O)ccc3c2)cc1	none
Cc1occc1C(=O)N=Nc1c(O)n(C)c2ccccc12	none
O=C(Nc1nccs1)c1ccc2ccccc2n1	OX1R antag-2 71
O=[N+]([O-])c1ccc(S(=O)(=O)c2ccccc2)nc1	OX1R antag-2 58.7
COc1ccc(C)cc1NC(=O)c1nn(C)c(C(=O)Nc2cc(C)ccc2OC)c1[N+](=O)[O-]	OX1R antag-2 34
CN(CCCNC(=O)CSc1cc(=O)n(C)c2cc(Cl)ccc12)Cc1ccccc1	GPR7 antag 20.8
Nc1ccccc1-c1nc2ccccc2[nH]c1=O	none (no result: OX1R antag-1, CHO parental Ca, OX1R antag-2)
O=C(CCl)Nc1c(C(=O)Nc2ccc3c(c2)OCCO3)oc2ccccc12	OX1R antag-2 68
O=C(NCCC1=CCCCC1)c1ccc(Cl)c(S(=O)(=O)N2CCOCC2)c1	none
COc1ccccc1NS(=O)(=O)c1cccc(NC(=O)Nc2cccc(Cl)c2)c1	CHO parental Ca 30.5
C/C(=N\NC(=O)c1nn(C)c(C)c1Br)c1ccc(NC(=O)c2ccccc2F)cc1	none
Cc1ccc(S(=O)(=O)c2ccc([N+](=O)[O-])cn2)cc1	none
Cc1nc2ccccc2cc1OCc1ccccc1	CHO parental Ca 37.0
Cc1nn(-c2cccc([N+](=O)[O-])c2)c(N)c1-c1ccccc1	OX1R antag-2 41
COC(=O)c1c(NC(=O)c2ccco2)sc(C(=O)Nc2ccc(F)cc2)c1C	none
COc1ccc(OC)c(NC(=O)C2CCCN(S(=O)(=O)c3cccc4nsnc34)C2)c1 (stereo not given)	none
COc1ccc(Cn2nnnc2C(c2cccs2)N2CCN(c3ccccc3)CC2)cc1 (stereo not given)	none
COC(=O)C(NC(=O)c1ccc(F)cc1)(Nc1ncc(S(=O)(=O)c2ccc([N+](=O)[O-])cc2)s1)C(F)(F)F (stereo not given)	none
COc1cccc2[nH]c3c(N4CCC5(CC4)OCCO5)ncnc3c12	none
COc1ccc2oc(=N)c(C(=O)Nc3ccccc3)cc2c1	OX1R antag-2 76
Cc1cc(C(=O)NC2CC(C)(C)Cc3c2cnn3-c2ccccc2C)c(C)o1 (stereo not given)	OX1R antag-2 71
CCN(C(=O)CN1C(=O)c2ccc([N+](=O)[O-])cc2C1=O)C1CCCCC1	OX1R antag-2 56.3
Cc1cc(C(=O)CSc2nc3ccc(Cl)cc3[nH]2)c(C)n1Cc1ccco1	OX1R antag-2 45 (no result: GPR7 antag)
Cc1cc2c(c(C#N)c1C)NC=NC2C (stereo not given)	none (no result: GPR7 antag, OX1R antag-1, CHO parental Ca, OX1R antag-2)
Nc1cc2c3c(cccc3c1)C(=O)N(CCN1CCCC1)C2=O	OX1R antag-2 43
O=C(CNC(=O)C1CCCCC1)OCC(=O)c1cccc(Cl)c1	none (no result: GPR7 antag)
O=C(Nc1nc(-c2cccs2)c(C(=O)C(F)(F)F)s1)c1ccccc1	OX1R antag-2 60
c1ccc(-c2nc(NCc3cccnc3)c3ccccc3n2)cc1	OX1R antag-2 48.5 (no result: GalR3 antag)
COc1cccc2[nH]c3c(N4CCc5ccccc5C4)ncnc3c12	none (no result: GalR3 antag)
O=[N+]([O-])CC(c1ccccc1)c1c[nH]c2ccccc12 (stereo not given)	none (no result: GPR7 antag)
Cc1ccccc1Nc1c([N+](=O)[O-])cncc1[N+](=O)[O-]	OX1R antag-2 63.0
Cc1cccc(C)c1N=Nc1c(C)cc(O)cc1C	CHO parental Ca 59.8
Cc1cccc(-c2noc(-c3csc([C@@H]4C[C@H](O)[C@@H](CO)O4)n3)n2)c1	none (no result: GPR7 antag, OX1R antag-1, CHO parental Ca, OX1R antag-2)
Oc1c(Br)cc(Br)cc1C=Nc1cccc2ncccc12	OX1R antag-2 54 (no result: GPR7 antag)
COC(=O)CNC(c1ccccc1)c1cc(C)ccc1NC(=O)c1cccc(Cl)c1 (stereo not given)	GPR7 antag 24
COc1ccc(N=C2NC(=O)S/C2=C\c2ccc(N(C)C)cc2)cc1	CHO parental Ca 37
O=C(COC(=O)Cc1c(F)cccc1Cl)NNC(=O)c1ccccc1	none (no result: GPR7 antag)
CC(=O)N1C[C@H]2CON(C)[C@H]2C[C@H]1c1cccc(-c2ccc(C#N)cc2)c1	none (no result: GPR7 antag, OX1R antag-1, CHO parental Ca, OX1R antag-2)
COc1ccc(NC(=O)C2=Cc3cccc(OC)c3OC2)cc1	GPR7 antag 20
CCc1nnc(NS(=O)(=O)c2ccc(NC(=S)NC(=O)/C=C/c3ccc(C(C)C)cc3)cc2)s1	CHO parental Ca 44 (no result: GalR3 antag)
O=C(CSc1nc2ccccc2c(=O)n1NC(=O)Cc1ccccc1)NCc1ccccc1Cl	OX1R antag-2 52.6
CCN(CC)CCNC(=O)c1ccc(Sc2ccc(Cl)cc2)c(NC(C)=O)c1	none
O=C1C(=O)N(CCN2CCOCC2)C(c2ccccn2)/C1=C(/O)c1ccc(F)cc1 (stereo not given)	OX1R antag-2 42.9
CC[C@@H](C(=O)[C@@H](C)[C@@H](O)[C@H](C)[C@@H]1O[C@@H]([C@@H](CC)C(=O)O)CC[C@@H]1C)[C@H]1O[C@]2(C=C[C@@H](O)[C@]3(CC[C@@](C)([C@H]4CC[C@](O)(CC)[C@H](C)O4)O3)O2)[C@H](C)C[C@@H]1C	none (no result: GPR7 antag, OX1R antag-1, CHO parental Ca, OX1R antag-2)
COc1ccc(-c2[nH]c3ccccc3c2SCCNC(=O)c2cc3ccccc3oc2=O)cc1	OX1R antag-2 42.4 (no result: GalR3 antag)
Cc1ccc([C@H]2C(C(=O)O)=CC[C@@H](c3ccc(Cl)cc3)N2S(=O)(=O)c2ccc(C)cc2)cc1	OX1R antag-2 39.5 (no result: GPR7 antag)
C=CCn1c(SCC(=O)NC2CCCCC2)nnc1-c1cccnc1	none
CC(=O)Nc1cc(OC(C)=O)c2nonc2c1OC(C)=O	OX1R antag-2 84.7
O=C(Nc1ccc(F)cc1)c1nn(-c2ccccc2)c(=O)cc1Cl	GPR7 antag 46 (no result: OX1R antag-1, CHO parental Ca, OX1R antag-2)
CC(C)CCN1C(Nc2ccccc2)=NC[C@@H]1Cc1ccccc1	none
O=C(Nc1ncccn1)c1ccc([N+](=O)[O-])cc1[N+](=O)[O-]	OX1R antag-2 73 (no result: GPR7 antag)
Cn1c(=O)cc(SCC(=O)NCCC2=CCCCC2)c2ccc(Cl)cc21	none
CCCCCCSc1ccc(-c2nc3ccc(C)cn3c2NCc2ccccc2)cc1OC	none (no result: GPR7 antag)
O=C(CN1CCN(S(=O)(=O)c2ccc(Cl)cc2)CC1)NC1CC1	none
COc1ccc(CNC(=O)Nc2ccc(C)cc2)cc1	CHO parental Ca 37
C=CCC1(CC=C)CCCN1C(=O)Cn1nnnc1CN(C)C(C)C	none
COc1ccc(NC(=O)c2ccc[n+]([O-])c2)cc1	none
O=C(NCCc1ccccc1)c1cccc2c1C(=O)c1ccc(N3CCOCC3)cc1S2(=O)=O	none (no result: GPR7 antag)
O=C(Nc1ccccc1F)c1ccc(-c2cccc([N+](=O)[O-])c2)o1	OX1R antag-2 64.1
COC(=O)c1cccc(S(=O)(=O)N(Cc2ccco2)Cc2cc3cc(OC)c(OC)cc3[nH]c2=O)c1	none
O=[N+]([O-])c1ccc(O)c(/C=N/Nc2ccccn2)c1	OX1R antag-1 74.7, CHO parental Ca 86.8

High-throughput results as filed in PubChem.
